Assay results as given in paper PMC3729426 (Chemistry (Weinheim an der Bergstrasse, Germany), 2012).
Ends that are not written are not given here. Lumi4(Tb) = Lumi4(Tb) terbium luminescent complex

How the values were obtained:
[1] = test system: MDCKII cells; format: cell-based, canine; details: summary of microscopic observations at higher concentrations
Procedure, shortened: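 MDCKII cells were incubated 30 min at 37 °C in DMEM with FBS, or serum-free, with Tb3+ complex–peptide conjugates at 5, 20 or 60 μM. In one condition, 5 μM conjugate was combined with 30 μM unconjugated Arg9. Live cells were imaged by time-gated luminescence microscopy (10 μs delay, λex 365 nm, λem 540 ± 10 nm) to score punctate versus diffuse cytoplasmic/nuclear distribution.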

[2] = test system: MDCKII cells

Substance: 3: an N-terminal fusion of Lumi4(Tb) to Tat (49–57) ({Lumi4(Tb)}-RKKRRQRRR; UniProt P04608 49-57, looked up, fragment) [compound 3]
- mechanism of delivery mediated by the CPP [1]: non-endocytic, cytoplasmic delivery

Substance: 17: cysteine amide-linked heterodimer of Lumi4 and TEGTMP coupled via a disulfide bond to the peptide Cys-TAT(47–57)-Lys(FAM) [compound 17]
- mechanism of delivery mediated by the CPP [1]: non-endocytic, cytoplasmic delivery
- intracellular disulfide reduction observed microscopically [2]: its disulfide bond is reduced in the cytoplasm and nucleus
- fluorescein signal distribution immediately after washing ([2]; MDCKII cells, 17 (10 μM), serum-free medium, 10 min, 37 °C, continuous wave fluorescence): primarily diffuse throughout the cytoplasm and nucleus
- fluorescein signal distribution 2 h post-wash ([2]; MDCKII cells, 17 (10 μM), serum-free medium, 10 min, imaged 2 h post-wash): punctate staining pattern predominant
- Tb3+-to-fluorescein LRET emission ratio (520 nm/540 nm), 2 h post-wash versus immediate ([2]; MDCKII cells, nuclear region, 17 (10 μM), 4 separate experiments): significantly reduced
